This passage reports IC50 and Activity results from ChEMBL document CHEMBL1141510, “Synthesis and antioxidant activities of 3,5-dialkoxy-4-hydroxycinnamamides” (Bioorg Med Chem Lett, 2008).

One assay concerns Brain. Description: Inhibition of lipid peroxidation in Sprague-Dawley rat brain after 30 mins by TBARS assay. Format: functional, tissue-based. Conditions: 0.5 h. Put shortly: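 Brain from male Sprague–Dawley rats (about 10 weeks old) homogenized in ice-cold 10 mM Tris–HCl, pH 7.4, and spun 10 min at 1000g; the supernatant was used. TBARS read at 532 nm against a 1,1,3,3-tetraethoxypropane external standard.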

Assay [1] can be described thus: Antioxidant activity assessed as ABTS radical scavenging activity. Type of assay: functional.
Assay [2] deals with Radical scavenging activity. Nature of the assay: Antioxidant activity assessed as DPPH radical scavenging activity. Type of assay: functional. Put shortly:
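Sample in ethanol added 1:9 to 0.15 mM DPPH radical in ethanol. Test compound solutions ranged 3–1000 µg/ml. Ethanol alone served as control. Reaction ran 10 min at 25 °C, then absorbance was read at 517 nm. Scavenging expressed as percent loss relative to control absorbance. EC50 taken as the concentration giving 50% loss of DPPH radical.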
Background: The DPPH test is a chemical assay of radical scavenging.

For assay [3], the system named is Radical scavenging activity. Nature of the assay: Antioxidant activity assessed as DPPH radical scavenging activity at 300 uM. Format: functional.
Assay [4] is described as follows: Antioxidant activity assessed as ABTS radical scavenging activity at 150 uM. Type of assay: functional.

One may read the IC50 as the point on the concentration scale where inhibition reaches its midpoint.

Turning to `CCCCOc1cc(/C=C/C(=O)NCCc2cc(C(C)(C)C)c(O)c(C(C)(C)C)c2)cc(OCCCC)c1O`, the IC50 in the assay on Brain turned out to be 0.41 µM.

Take `CCCCOc1cc(/C=C/C(=O)O)cc(OCCCC)c1O`: the IC50 in the assay with Brain came out at 3.68 µM.

Consider `CCCC(C)Oc1cc(/C=C/C(=O)NCCCc2ccc(C)c(C)c2)cc(OC(C)CCC)c1O` (centres undefined), for which the IC50 is 26.3 µM in assay [1], 68.4 µM in assay [2] and 1.33 µM with Brain.

Turning to `CCCCCCOc1cc(/C=C/C(=O)NCc2cc(C(C)(C)C)c(O)c(C(C)(C)C)c2)cc(OCCCCCC)c1O`, the Activity in assay [3] stood at 75%. For the same compound, the IC50 in assay [1] was determined as 23.2 µM; in the assay on Brain, 3.52 µM.

Turning to `CCCCOc1cc(/C=C/C(=O)NCc2cc(C(C)(C)C)c(O)c(C(C)(C)C)c2)cc(OCCCC)c1O`, the IC50 in assay [2] was found to be 177 µM; in the assay with Brain it was 0.42 µM. Also, in assay [4], the Activity worked out at 57%.

`CCCCCCOc1cc(/C=C/C(=O)NCCCc2ccc(C)c(C)c2)cc(OCCCCCC)c1O`: the IC50 in assay [1] turned out to be 28.5 µM; in assay [2] it was 77.7 µM; in the assay with Brain it was 0.29 µM.

Consider `CCCC(C)Oc1cc(/C=C/C(=O)NCc2cc(C(C)(C)C)c(O)c(C(C)(C)C)c2)cc(OC(C)CCC)c1O` (centres undefined), for which the IC50 stood at 66.6 µM in assay [2] and 0.57 µM with Brain. Besides, in assay [4], the Activity came to 47%.

Take `CCC(CC)Oc1cc(/C=C/C(=O)NCCCc2ccc(C)c(C)c2)cc(OC(CC)CC)c1O`: the IC50 in assay [2] came out at 84.4 µM; in the assay with Brain, 1.73 µM. The Activity in assay [4] turned out to be 49%.

Consider `CCCOc1cc(/C=C/C(=O)NCc2cc(C(C)(C)C)c(O)c(C(C)(C)C)c2)cc(OCCC)c1O`, for which the IC50 is 73 µM in assay [2] and 0.27 µM in the assay with Brain. In addition, in assay [4], the Activity was 24%.

In the case of `CCC(CC)Oc1cc(/C=C/C(=O)O)cc(OC(CC)CC)c1O`, the IC50 in the assay with Brain stood at 2.21 µM.

In the assay on Brain, `COc1cc(CNC(=O)CCCc2ccc(C)c(C)c2)ccc1O` came in with an IC50 of 57.2 µM.

`CCCOc1cc(/C=C/C(=O)NCCc2cc(C(C)(C)C)c(O)c(C(C)(C)C)c2)cc(OCCC)c1O`: the IC50 in assay [2] amounted to 114 µM; in the assay on Brain, 0.26 µM. Also, the Activity in assay [4] turned out to be 37%.

Take `CCC(CC)Oc1cc(/C=C/C(=O)NCCc2cc(C(C)(C)C)c(O)c(C(C)(C)C)c2)cc(OC(CC)CC)c1O`: the Activity in assay [3] is 55%. Further, the midpoint of inhibition in the assay with Brain, the IC50, lay at 0.44 µM.

Regarding `COc1cc(/C=C/C(=O)NCc2cc(C(C)(C)C)c(O)c(C(C)(C)C)c2)cc(OC)c1O`, the values for the IC50 (in assay [1]; in assay [2]; with Brain) were 11.3 µM, 80.3 µM and 1.46 µM, respectively.

With `COc1cc(/C=C/C(=O)NCCc2cc(C(C)(C)C)c(O)c(C(C)(C)C)c2)cc(OC)c1O`, the IC50 in assay [1] came to 15.6 µM; in assay [2], 69 µM; in the assay on Brain it was 0.69 µM.

For `CCCCCCOc1cc(/C=C/C(=O)O)cc(OCCCCCC)c1O`, the IC50 in the assay with Brain was 2.24 µM.

`CCC(CC)Oc1cc(/C=C/C(=O)NCc2cc(C(C)(C)C)c(O)c(C(C)(C)C)c2)cc(OC(CC)CC)c1O`: the figures for the IC50 (in assay [2]; in the assay with Brain) were 67.7 µM and 0.82 µM, respectively. Further, the Activity in assay [4] is 44%.

`COc1cc(CC(=O)NCCCc2ccc(C)c(C)c2)ccc1O` gave an IC50 in the assay with Brain of 25.9 µM.

As to `COc1cc(/C=C/C(=O)O)cc(OC)c1O` [SINAPINATE], the half-inhibitory concentration (IC50) in the assay on Brain was found to be 4.77 µM.

Consider `CCCC(C)Oc1cc(/C=C/C(=O)NCCc2cc(C(C)(C)C)c(O)c(C(C)(C)C)c2)cc(OC(C)CCC)c1O` (centres undefined), for which the IC50 in assay [2] is 85.1 µM; in the assay on Brain, 0.36 µM. The Activity in assay [4] turned out to be 64%.

Take `CCCC(C)Oc1cc(/C=C/C(=O)O)cc(OC(C)CCC)c1O` (centres undefined): 4.84 µM corresponded to half-maximal inhibition with Brain (IC50).

Turning to `CCCCCCOc1cc(/C=C/C(=O)NCCc2cc(C(C)(C)C)c(O)c(C(C)(C)C)c2)cc(OCCCCCC)c1O`, the IC50 in assay [1] is 27.4 µM; in assay [2], 75.6 µM; in the assay with Brain, 2.74 µM.
